The source made the active and inactive calls.
Tests used:
[1] = system: Radish; experiment: Pre-emergence herbicidal activity against Raphanus sativus var.Long scarlet (radish) seeds assessed as seed germination inhibition at 1 mol/l at 25 degC after 72 hr by laboratory-based agar medium bioassay; format: functional, organism-based
Procedure, shortened: (§1)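 Solutions tested at 1 to 1 × 10^-4 mol L^-1. 10 seeds/dish, 5 randomized replicate dishes angled ~70°. Incubated 72 h at 25 °C in light. Solvent and no-solvent controls. Germination, root length and shoot length recorded.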

[2] = system: Lolium rigidum; experiment: Pre-emergence herbicidal activity against Lolium rigidum seeds assessed as seed germination at 0.1 mol/l at 25 degC after 72 hr by laboratory-based agar medium bioassay relative to 1,8-Cineole; format: functional
Procedure, shortened: (§2)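 Agar-plate assay as above: compound in organic solvent evaporated onto Ca/B water agar, 10 seeds × 5 dishes, 72 h at 25 °C in light. Germination, root length or shoot length at 0.1 mol L^-1 expressed relative to 1,8-cineole.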

[3] = system: Lolium rigidum; experiment: Pre-emergence herbicidal activity against Lolium rigidum seeds assessed as shoot length at 0.1 mol/l at 25 degC after 72 hr by laboratory-based agar medium bioassay relative to 1,8-Cineole; format: functional; procedure, shortened: as §2
[4] = system: Radish; experiment: Pre-emergence herbicidal activity against Raphanus sativus var.Long scarlet (radish) seeds assessed as root length at 0.1 mol/l at 25 degC after 72 hr by laboratory-based agar medium bioassay relative to control; format: functional; procedure, shortened: as §1
[5] = system: Radish; experiment: Pre-emergence herbicidal activity against Raphanus sativus var.Long scarlet (radish)seeds assessed as seed germination inhibition at 25 degC after 72 hr by laboratory-based agar medium bioassay; format: functional, organism-based; procedure, shortened: as §1
[6] = system: Lolium rigidum; experiment: Pre-emergence herbicidal activity against Lolium rigidum seeds assessed as concentration required to suppress shoot growth at 25 degC after 72 hr by laboratory-based agar medium bioassay; format: functional
[7] = system: Lolium rigidum; experiment: Pre-emergence herbicidal activity against Lolium rigidum seeds assessed as concentration required to suppress seed germination at 25 degC after 72 hr by laboratory-based agar medium bioassay; format: functional
[8] = system: Lolium rigidum; experiment: Pre-emergence herbicidal activity against Lolium rigidum seeds assessed as concentration required to suppress root growth at 25 degC after 72 hr by laboratory-based agar medium bioassay; format: functional
[9] = system: Radish; experiment: Pre-emergence herbicidal activity against Raphanus sativus var.Long scarlet (radish) seeds assessed as concentration required to suppress seed germination at 25 degC after 72 hr by laboratory-based agar medium bioassay; format: functional
[10] = system: Radish; experiment: Pre-emergence herbicidal activity against Raphanus sativus var.Long scarlet (radish) seeds assessed as concentration required to suppress shoot growth at 25 degC after 72 hr by laboratory-based agar medium bioassay; format: functional
[11] = system: Radish; experiment: Pre-emergence herbicidal activity against Raphanus sativus var.Long scarlet (radish) seeds assessed as concentration required to suppress root growth at 25 degC after 72 hr by laboratory-based agar medium bioassay; format: functional
[12] = system: Lolium rigidum; experiment: Pre-emergence herbicidal activity against Lolium rigidum seeds assessed as root length at 0.1 mol/l at 25 degC after 72 hr by laboratory-based agar medium bioassay relative to 1,8-Cineole; format: functional; procedure, shortened: as §2
[13] = system: Radish; experiment: Pre-emergence herbicidal activity against Raphanus sativus var.Long scarlet (radish) seeds assessed as seed germination at 0.1 mol/l at 25 degC after 72 hr by laboratory-based agar medium bioassay relative to 1,8-Cineole; format: functional; procedure, shortened: as §2
[14] = system: Radish; experiment: Pre-emergence herbicidal activity against Raphanus sativus var.Long scarlet (radish) seeds assessed as shoot length at 0.1 mol/l at 25 degC after 72 hr by laboratory-based agar medium bioassay relative to 1,8-Cineole; format: functional; procedure, shortened: as §2
[15] = system: Radish; experiment: Pre-emergence herbicidal activity against Raphanus sativus var.Long scarlet (radish) seeds assessed as root length at 0.1 mol/l at 25 degC after 72 hr by laboratory-based agar medium bioassay relative to 1,8-Cineole; format: functional; procedure, shortened: as §2
[16] = system: Lolium rigidum; experiment: Pre-emergence herbicidal activity against Lolium rigidum seeds assessed as seed germination at 0.1 mol/l at 25 degC after 72 hr by laboratory-based agar medium bioassay relative to control; format: functional; procedure, shortened: as §1
[17] = system: Lolium rigidum; experiment: Pre-emergence herbicidal activity against Lolium rigidum seeds assessed as shoot length at 0.1 mol/l at 25 degC after 72 hr by laboratory-based agar medium bioassay relative to control; format: functional; procedure, shortened: as §1
[18] = system: Lolium rigidum; experiment: Pre-emergence herbicidal activity against Lolium rigidum seeds assessed as root length at 0.1 mol/l at 25 degC after 72 hr by laboratory-based agar medium bioassay relative to control; format: functional; procedure, shortened: as §1
[19] = system: Radish; experiment: Pre-emergence herbicidal activity against Raphanus sativus var.Long scarlet (radish) seeds assessed as seed germination at 0.1 mol/l at 25 degC after 72 hr by laboratory-based agar medium bioassay relative to control; format: functional; procedure, shortened: as §1
[20] = system: Radish; experiment: Pre-emergence herbicidal activity against Raphanus sativus var.Long scarlet (radish) seeds assessed as shoot length at 0.1 mol/l at 25 degC after 72 hr by laboratory-based agar medium bioassay relative to control; format: functional; procedure, shortened: as §1
[21] = system: Radish; experiment: Pre-emergence herbicidal activity against Raphanus sativus var.Long scarlet (radish) seeds assessed as shoot growth inhibition at 25 degC after 72 hr by laboratory-based agar medium bioassay; format: functional, organism-based; procedure, shortened: as §1
[22] = system: Radish; experiment: Pre-emergence herbicidal activity against Raphanus sativus var.Long scarlet (radish) seeds assessed as root growth inhibition at 25 degC after 72 hr by laboratory-based agar medium bioassay; format: functional, organism-based; procedure, shortened: as §1
[23] = system: Lolium rigidum; experiment: Pre-emergence herbicidal activity against Lolium rigidum seeds assessed as shoot growth inhibition at 0.001 to 0.01 mol/l at 25 degC after 72 hr by laboratory-based agar medium bioassay; format: functional, organism-based; procedure, shortened: as §1
[24] = system: Radish; experiment: Pre-emergence herbicidal activity against Raphanus sativus var.Long scarlet (radish) seeds assessed as shoot growth inhibition at 1 mol/l at 25 degC after 72 hr by laboratory-based agar medium bioassay; format: functional, organism-based; procedure, shortened: as §1
[25] = system: Lolium rigidum; experiment: Pre-emergence herbicidal activity against Lolium rigidum seeds assessed as concentration required to suppress seed germination at 25 degC after 72 hr by filter paper bioassay; format: functional
Procedure, shortened: (§3)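 Two seed-plate formats. Filter paper: sterile paper wetted with 1 mL aqueous solution containing 3.4 × 10^-4 g mL^-1 Tween 80, dish sealed and flat. 10 seeds/dish, 5 dishes per concentration. Incubated 72 h at 25 °C under light. Threshold taken by one-way ANOVA at P = 0.05.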

[26] = system: Lolium rigidum; experiment: Pre-emergence herbicidal activity against Lolium rigidum seeds assessed as concentration required to suppress shoot growth at 25 degC after 72 hr by filter paper bioassay; format: functional; procedure, shortened: as §3
[27] = system: Lolium rigidum; experiment: Pre-emergence herbicidal activity against Lolium rigidum seeds assessed as concentration required to suppress root growth at 25 degC after 72 hr by filter paper bioassay; format: functional; procedure, shortened: as §3
[28] = system: Radish; experiment: Pre-emergence herbicidal activity against Raphanus sativus var.Long scarlet (radish) seeds assessed as concentration required to suppress seed germination at 25 degC after 72 hr by filter paper bioassay; format: functional; procedure, shortened: as §3
[29] = system: Radish; experiment: Pre-emergence herbicidal activity against Raphanus sativus var.Long scarlet (radish) seeds assessed as concentration required to suppress root growth at 25 degC after 72 hr by filter paper bioassay; format: functional; procedure, shortened: as §3
[30] = system: Radish; experiment: Pre-emergence herbicidal activity against Raphanus sativus var.Long scarlet (radish) seeds assessed as concentration required to suppress shoot growth at 25 degC after 72 hr by filter paper bioassay; format: functional; procedure, shortened: as §3
[31] = system: Lolium rigidum; experiment: Pre-emergence herbicidal activity against Lolium rigidum seeds assessed as shoot length at 0.1 mol/l at 25 degC after 72 hr by filter paper bioassay relative to control; format: functional
Procedure, shortened: (§4)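 Seeds on sterile filter paper wetted with 1 mL aqueous solution containing 3.4 × 10^-4 g mL^-1 Tween 80. Eucalyptus oil tested at 0.0154 g mL^-1, giving about 0.1 mol L^-1 1,8-cineole. Dishes sealed and kept flat. 10 seeds/dish, 5 dishes. Incubated 72 h at 25 °C under 135–195 μE m^-2 s^-1 light. Germination, root length or shoot length compared with control.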

[32] = system: Lolium rigidum; experiment: Pre-emergence herbicidal activity against Lolium rigidum seeds assessed as seed germination at 0.1 mol/l at 25 degC after 72 hr by filter paper bioassay relative to control; format: functional; procedure, shortened: as §4
[33] = system: Lolium rigidum; experiment: Pre-emergence herbicidal activity against Lolium rigidum seeds assessed as root length at 0.1 mol/l at 25 degC after 72 hr by filter paper bioassay relative to control; format: functional; procedure, shortened: as §4
[34] = system: Radish; experiment: Pre-emergence herbicidal activity against Raphanus sativus var.Long scarlet (radish) seeds assessed as seed germination at 0.1 mol/l at 25 degC after 72 hr by filter paper bioassay relative to control; format: functional; procedure, shortened: as §4
[35] = system: Radish; experiment: Pre-emergence herbicidal activity against Raphanus sativus var.Long scarlet (radish) seeds assessed as shoot length at 0.1 mol/l at 25 degC after 72 hr by filter paper bioassay relative to control; format: functional; procedure, shortened: as §4
[36] = system: Radish; experiment: Pre-emergence herbicidal activity against Raphanus sativus var.Long scarlet (radish) seeds assessed as root length at 0.1 mol/l at 25 degC after 72 hr by filter paper bioassay relative to control; format: functional; procedure, shortened: as §4

With `CCCCCC(=O)O[C@@H]1C[C@@]2(C(C)C)CC[C@@]1(C)O2` (racemic) [2-Exo-hexoxy-1,4-cineole] the Activity [1] was “inactive”.

`CC(C)[C@]12CC[C@@](C)(O1)[C@H](OC(=O)c1ccccc1)C2` (racemic) [2-exo-benzoxy-1,4-cineole] showed a Ratio [2] of 0.7, a Ratio [3] of 1.2 and an Activity [4] of 54.7%. For the same molecule, the Activity [5] was “inactive”, the Activity [6] was 0.0001 mol/L and the Activity [7] was 0.1 mol/L. For the same molecule, the Activity [8] was 0.0001 mol/L, the Activity [9] was “inactive” and the Activity [10] was 0.01 mol/L. The Activity [11] was 0.01 mol/L, the Ratio [12] was 0.8 and the Ratio [13] was 0.4. The Ratio [14] was 1, the Ratio [15] was 0.7 and the Activity [16] was 46.3%. It also gave an Activity [17] of 23.7%, an Activity [18] of 28% and an Activity [19] of 82.9%. The Activity [20] was 64%.

For `CC(C)(C)CC(=O)O[C@H]1C[C@@]2(C)CC[C@H]1C(C)(C)O2` (racemic) [3-exo-t-butylacetoxy-1,8-cineole], the Ratio [2] was 0.3, the Ratio [3] was 0.6 and the Activity [4] was 72.5%. For the same molecule, the Activity [21] was “inactive”, the Activity [22] was “inactive” and the Activity [6] was 0.001 mol/L. For the same molecule, the Activity [7] was 0.1 mol/L, the Activity [8] was 0.01 mol/L and the Activity [9] was 0.1 mol/L. The Activity [10] was “inactive”, the Activity [11] was “inactive” and the Ratio [12] was 0.3. For the same molecule, the Ratio [13] was 1.1, the Ratio [14] was 0.7 and the Ratio [15] was 0.5. The Activity [16] was 97.8%, the Activity [17] was 44.8% and the Activity [18] was 64.9%. For the same molecule, the Activity [19] was 31.4% and the Activity [20] was 90.9%.

Work on `CC12CCC(C(=O)C1)C(C)(C)O2` (racemic) [3-oxo-1,8-cineole] yielded a Ratio [2] of 0.9, a Ratio [3] of 1.6 and an Activity [4] of 20.5%. For the same molecule, the Activity [23] was “inactive”, the Activity [6] was 0.0001 mol/L and the Activity [7] was 0.1 mol/L. It also gave an Activity [8] of 0.1 mol/L, an Activity [9] of 0.01 mol/L and an Activity [10] of 0.01 mol/L. For the same molecule, the Activity [11] was 0.01 mol/L, the Ratio [12] was 1.2 and the Ratio [13] was 3.4. The Ratio [14] was 2.2, the Ratio [15] was 1.8 and the Activity [16] was 33.3%. The Activity [17] was 18.2%, the Activity [18] was 18.9% and the Activity [19] was 10%. It also gave an Activity [20] of 29.3%.

`Cc1ccccc1CO[C@@H]1C[C@@]2(C(C)C)CCC1(C)O2` [CINMETHYLIN] was tested, and the Activity [4] was 36.5%, the Activity [24] was “inactive” and the Activity [9] was 1 mol/L. The Activity [10] was 0.01 mol/L, the Activity [11] was 0.0001 mol/L and the Ratio [13] was 0.4. It also gave a Ratio [14] of 1, a Ratio [15] of 0.8 and an Activity [19] of 85.7%. For the same molecule, the Activity [20] was 62.5%.

`CC12CCC(CC1)C(C)(C)O2` [EUCALYPTOL] gave an Activity [25] of 0.1 mol/L, an Activity [26] of 0.1 mol/L and an Activity [27] of 0.1 mol/L. The Activity [28] was 0.1 mol/L, the Activity [29] was 1 mol/L and the Activity [30] was 1 mol/L. The Activity [31] was 28.4%, the Activity [32] was 30.2% and the Activity [33] was 22.4%. For the same molecule, the Activity [34] was 34.1%, the Activity [35] was 64.7% and the Activity [36] was 37.1%.

In the case of `CC(C)(C)CC(=O)O` [T-BUTYLACETIC ACID], the inhibition [2] is reported as “Active”, the inhibition [3] is reported as “Active” and the Activity [4] is reported as 0%. The Activity [6] was 0.0001 mol/L, the Activity [7] was 0.01 mol/L and the Activity [8] was 0.0001 mol/L. It also gave an Activity [9] of 0.1 mol/L, an Activity [10] of 0.1 mol/L and an Activity [11] of 0.01 mol/L. For the same molecule, the inhibition [12] was “Active”, the inhibition [13] was “Active” and the inhibition [14] was “Active”. The inhibition [15] was “Active”, the Activity [16] was 0% and the Activity [17] was 0%. The Activity [18] was 0%, the Activity [19] was 0% and the Activity [20] was 0%.
